Data: ChEMBL document CHEMBL3870310, “Design, synthesis and evaluation of pyrazole derivatives as non-nucleoside hepatitis B virus inhibitors” (Eur J Med Chem, 2016)

Experiments:
[1] = Cytotoxicity against human HepG2.2.15 cells assessed as decrease in cell viability after 8 days by CCK-8 assay
[2] = Selectivity index, ratio of CC50 for human HepG2.2.15 cells to IC50 for Hepatitis B virus infected in human HepG2.2.15 cells assessed as inhibition of HBsAg secretion; format: functional
In short: (§1)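 SI = CC50 (CCK-8, HepG2.2.15, 8 days) divided by IC50 for inhibition of HBeAg or HBsAg secretion measured by ELISA in HepG2.2.15 supernatants.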

Hepatitis B virus [3] = test: Antiviral activity against Hepatitis B virus infected in human HepG2.2.15 cells assessed as inhibition of HBsAg secretion by ELISA; format: functional, cell-based
In short: (§2)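 Supernatant from HepG2.2.15 cultures aspirated and HBeAg or HBsAg measured with a diagnostic ELISA kit, absorbance read on a plate reader. Inhibition (%) = (A normal cell group − A experimental group)/[…] × 100; IC50 is the concentration giving 50% inhibition of antigen secretion. Lamivudine positive control.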

Hepatitis B virus [4] = test: Antiviral activity against Hepatitis B virus infected in human HepG2.2.15 cells assessed as inhibition of HBeAg secretion by ELISA; format: functional, cell-based
In short: as §2

[5] = Selectivity index, ratio of CC50 for human HepG2.2.15 cells to IC50 for Hepatitis B virus infected in human HepG2.2.15 cells assessed as inhibition of HBeAg secretion; format: functional
In short: as §1

Hepatitis B virus [6] = test: Antiviral activity against Hepatitis B virus infected in human HepG2.2.15 cells assessed as inhibition of viral DNA replication after 8 days by real-time fluorescent PCR method; format: functional, cell-based; conditions: HepG2.2.15, 192 h
In short: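 HepG2.2.15 cells exposed to compounds […] for 8 days; 100 µL culture supernatant added to extraction buffer, boiled 10 min, centrifuged 10 min, and aliquots assayed for extracellular HBV DNA by fluorescent-probe real-time quantitative PCR kit. Lamivudine positive control.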

[7] = Cytotoxicity against human HepG2.2.15 cells assessed as decrease in cell viability after 8 days by CCK-8 assay; format: toxicity, cell-based, HepG2 2.2.15
In short: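 HepG2.2.15 cells (HBV-transgenic human hepatoma) cultured in triplicate for 8 days with five doses of compound; untreated cells as controls. CCK-8 reagent added 0.5 h before end of culture, absorbance read at 450 nm, percent cell death calculated; CC50 is the concentration killing 50% of cells.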

[8] = Cytotoxicity against human HepAD38 cells; format: toxicity, cell-based
Hepatitis B virus [9] = test: Antiviral activity against Hepatitis B virus infected in human HepAD38 cells assessed as inhibition of viral DNA replication; format: functional, cell-based
Hepatitis B virus [10] = test: Antiviral activity against Hepatitis B virus; format: functional

Row | Compound | IC50 (Hepatitis B virus [3]) [µM] | IC50 (Hepatitis B virus [4]) [µM] | IC50 (Hepatitis B virus [6]) [µM] | IC50 (Hepatitis B virus [9]) [µM] | IC50 (Hepatitis B virus [10]) [µM] | IC50 at 8 days [1] [µM] | Ratio CC50/IC50 [2] | Ratio CC50/IC50 [5] | CC50 at 192 h [7] [µM] | IC50 [8] [µM]
1 | CC(C)Cc1nn(-c2cccc(F)c2)cc1C(=O)NCc1ccncc1 | > 100 | 71.2 | – | – | – | – | – | >1.41 | > 100 | –
2 | COc1ccccc1/C(Br)=C(/NC(=O)c1ccc([N+](=O)[O-])cc1)C(=O)N1CCCCC1 | – | – | – | 0.13 | – | – | – | – | – | > 51
3 | CCOC(=O)c1nc(-c2cncs2)sc1CC(C)C | – | – | 1.1 | – | – | – | – | – | – | –
4 | CC(C)Cc1nn(-c2nccs2)cc1C(=O)NCc1ccc(C(F)(F)F)cc1 | > 100 | > 100 | – | – | – | – | – | – | > 100 | –
5 | CCOC(=O)c1cn(-c2ccc([N+](=O)[O-])cc2)nc1CC(C)C | > 100 | > 100 | – | – | – | – | – | – | > 100 | –
6 | CCOC(=O)c1cn(-c2ccc(OC)cc2)nc1CC(C)C | 68.5 | 71.6 | – | – | – | – | 1.12 | 1.08 | 77.1 | –
7 | CCOC(=O)c1cn(-c2ccccc2F)nc1CC(C)C | 94.8 | 82.3 | – | – | – | – | >1.05 | >1.21 | > 100 | –
8 | CC(C)Cc1nn(-c2nccs2)cc1C(=O)NCc1ccc(N)cc1 | > 100 | > 100 | – | – | – | – | – | – | > 100 | –
9 | CC(C)Cc1nn(-c2nccs2)cc1C(=O)NCc1ccc(O)cc1 | > 100 | 86.2 | – | – | – | – | – | >1.16 | > 100 | –
10 | COc1ccc(CNC(=O)c2cn(-c3nccs3)nc2CC(C)C)cc1 | > 100 | 95.7 | – | – | – | – | – | >1.05 | > 100 | –
11 | CCOC(=O)c1cn(-c2ccc(F)cc2)nc1CC(C)C | > 100 | > 100 | – | – | – | – | – | – | > 100 | –
12 | CCOC(=O)c1cn(-c2nccs2)nc1CC(C)C | > 100 | > 100 | – | – | – | – | – | – | > 100 | –
13 | CCOC(=O)c1cn(-c2ccc(C(=O)O)cc2)nc1CC(C)C | > 100 | > 100 | – | – | – | – | – | – | > 100 | –
14 | CC(C)Cc1nn(-c2cccc(F)c2)cc1C(=O)NCC1CCN(C(=O)OC(C)(C)C)CC1 | > 100 | > 100 | – | – | – | – | – | – | > 100 | –
15 | CCOC(=O)c1nc(-c2cccc(F)c2)sc1CC(C)C | – | – | – | – | < 0.05 | – | – | – | – | –
16 | CC(C)Cc1nn(-c2cccc(F)c2)cc1C(=O)NCc1ccc(F)cc1 | > 100 | > 100 | – | – | – | – | – | – | > 100 | –
17 | COC(=O)c1nc(-c2cnc([C@@H](NC(=O)c3cccs3)C(C)C)s2)oc1C | – | – | 76.4 | – | – | – | – | – | – | –
18 | Nc1ccn([C@@H]2CS[C@H](CO)O2)c(=O)n1 [LAMIVUDINE] | > 100 | > 100 | – | – | – | – | – | – | > 100 | –

Now from value to compound, other results behind:

Row | IC50 (Hepatitis B virus [3]) [µM] | IC50 (Hepatitis B virus [4]) [µM] | IC50 (Hepatitis B virus [6]) [µM] | IC50 (Hepatitis B virus [9]) [µM] | IC50 (Hepatitis B virus [10]) [µM] | Compound | IC50 at 8 days [1] [µM] | Ratio CC50/IC50 [2] | Ratio CC50/IC50 [5] | CC50 at 192 h [7] [µM] | IC50 [8] [µM]
19 | 34.7 | 31.6 | 1.33 | – | – | CC(C)Cc1sc(-c2nccs2)nc1C(=O)NCc1ccc(F)cc1 | 50.4 | 1.48 | 1.63 | 51.5 | –
20 | 63.3 | 59.4 | – | – | – | CCOC(=O)c1cn(-c2cccc([N+](=O)[O-])c2)nc1CC(C)C | – | 0.94 | – | 59.3 | –
21 | 50.1 | 26 | – | – | – | CC(C)Cc1nn(-c2nccs2)cc1C(=O)NCc1ccccc1F | – | >2 | >3.85 | > 100 | –
22 | 51.9 | 34 | – | – | – | CC(C)Cc1nn(-c2cccc(F)c2)cc1C(=O)NNc1ccc(F)cc1 | – | – | 1.34 | 45.4 | –
23 | 25.9 | 24.7 | – | – | – | CC(C)Cc1nn(-c2cccc(F)c2)cc1C(=O)Nc1ccc(F)cc1 | – | 1.4 | 1.47 | 36.2 | –
24 | 44.5 | 31.4 | – | – | – | CC(C)Cc1nn(-c2nccs2)cc1C(=O)NCc1ccc(F)cc1 | – | >2.25 | >3.18 | > 100 | –
25 | 24.3 | 2.22 | – | – | – | CC(C)Cc1nn(-c2nccs2)cc1C(=O)Nc1ccc(F)cc1 | – | 3.44 | 37.69 | 83.7 | –
26 | 57.6 | 44.8 | – | – | – | COc1ccc(CONC(=O)c2cn(-c3cccc(F)c3)nc2CC(C)C)cc1 | – | 1.18 | 1.52 | 67.9 | –
27 | 38.6 | 38.5 | – | – | – | CC(C)Cc1nn(-c2cccc(F)c2)cc1C(=O)NCc1ccccc1 | – | 2.23 | 2.23 | 85.9 | –
28 | 63.3 | 70.6 | – | – | – | CCOC(=O)c1cn(-c2cccc(OC)c2)nc1CC(C)C | – | 1.11 | 1 | 70.5 | –
29 | 49.3 | < 6.25 | – | – | – | CCOC(=O)c1cn(-c2ccccc2[N+](=O)[O-])nc1CC(C)C | – | 0.1 | >0.78 | 4.85 | –
30 | 58.8 | 17.2 | – | – | – | CC(C)Cc1nn(-c2nccs2)cc1C(=O)NCc1cccc(F)c1 | – | >1.7 | >5.8 | > 100 | –
31 | 41.8 | 8.84 | – | – | – | CC(C)Cc1nn(-c2nccs2)cc1C(=O)NCc1ccc(F)cc1F | – | 2 | 9.46 | 83.6 | –
32 | 41.9 | 47.9 | – | – | – | CCOC(=O)c1cn(-c2cccc(C(=O)O)c2)nc1CC(C)C | – | 0.17 | 0.15 | 7.1 | –
